Experimental data reported in ChEMBL document CHEMBL1139970, “3,4-Dihydro-2H-benzo[1,4]oxazine derivatives as 5-HT6 receptor antagonists” (Bioorg Med Chem Lett, 2007).

How the values were obtained:
[1] = biological target: 5-hydroxytryptamine receptor 6 (Homo sapiens, UniProt P50406); assay: Displacement of [3H]LSD from human recombinant 5HT6 receptor expressed in HEK293 cells; assay type: cell-based
Summary of the method: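 Competition binding against [3H]LSD, run at 37 °C on HEK293 cells expressing recombinant human 5-HT6 receptor. Affinity is expressed as pKi, with standard deviation of the pKi estimates 0.05–0.3.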

hERG (KCNH2) [2] = biological target: T1, hERG (KCNH2) (Homo sapiens, UniProt Q12809); assay: Inhibition of hERG current at 1 uM by patch clamp electrophysiology assay; assay type: toxicity
Summary of the method: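 Conventional patch-clamp electrophysiology measuring inhibition of hERG outward current at a single test concentration. Baseline set to 0%; mean with SEM from n = 2 cells.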

[3] = Ratio of drug level in brain to plasma in rat at 2 mg/kg, iv after 1 hr; assay type: ADME, organism-based; parameters: dose 2 mg/kg, route intravenous
Summary of the method: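 Rats received a single intravenous 2 mg/kg dose. At 1 h post-dose, drug levels in whole brain homogenate and plasma were quantified by HPLC–MS/MS, and the brain-to-plasma ratio was calculated.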

hERG (KCNH2) [4] = biological target: T1, hERG (KCNH2); assay: Inhibition of hERG current by patch clamp electrophysiology assay; assay type: toxicity

T1 sequence (Q12809 whole entry): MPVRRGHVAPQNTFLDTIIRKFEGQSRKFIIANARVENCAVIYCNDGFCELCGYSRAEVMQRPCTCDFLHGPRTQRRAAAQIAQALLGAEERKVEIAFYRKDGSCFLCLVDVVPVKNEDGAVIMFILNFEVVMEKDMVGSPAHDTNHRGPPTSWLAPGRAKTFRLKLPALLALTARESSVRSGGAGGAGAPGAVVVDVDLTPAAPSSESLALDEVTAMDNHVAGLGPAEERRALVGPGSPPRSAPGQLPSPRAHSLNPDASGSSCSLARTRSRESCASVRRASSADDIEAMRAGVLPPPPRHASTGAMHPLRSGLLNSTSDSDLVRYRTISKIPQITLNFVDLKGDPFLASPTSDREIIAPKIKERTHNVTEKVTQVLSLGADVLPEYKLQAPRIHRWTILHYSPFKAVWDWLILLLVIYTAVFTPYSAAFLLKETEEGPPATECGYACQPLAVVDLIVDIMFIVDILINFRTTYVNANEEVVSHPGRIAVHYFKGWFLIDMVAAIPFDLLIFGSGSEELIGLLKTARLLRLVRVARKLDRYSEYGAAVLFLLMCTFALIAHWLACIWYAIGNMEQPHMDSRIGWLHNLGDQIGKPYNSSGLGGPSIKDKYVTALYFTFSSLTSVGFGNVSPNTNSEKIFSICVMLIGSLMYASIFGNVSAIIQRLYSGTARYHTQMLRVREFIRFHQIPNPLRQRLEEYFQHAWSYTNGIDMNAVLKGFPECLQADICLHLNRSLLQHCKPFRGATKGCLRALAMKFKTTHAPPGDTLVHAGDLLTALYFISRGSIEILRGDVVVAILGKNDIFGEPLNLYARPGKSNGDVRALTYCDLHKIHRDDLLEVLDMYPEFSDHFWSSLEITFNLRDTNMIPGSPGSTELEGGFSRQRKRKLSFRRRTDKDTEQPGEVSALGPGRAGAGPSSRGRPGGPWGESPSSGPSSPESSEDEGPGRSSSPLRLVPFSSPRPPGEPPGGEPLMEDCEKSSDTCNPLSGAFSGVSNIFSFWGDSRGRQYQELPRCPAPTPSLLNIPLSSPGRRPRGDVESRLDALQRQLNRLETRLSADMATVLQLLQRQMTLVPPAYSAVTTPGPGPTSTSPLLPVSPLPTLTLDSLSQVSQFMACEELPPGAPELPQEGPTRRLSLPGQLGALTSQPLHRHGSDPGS
Chain of 5-hydroxytryptamine receptor 6 (P50406 whole entry): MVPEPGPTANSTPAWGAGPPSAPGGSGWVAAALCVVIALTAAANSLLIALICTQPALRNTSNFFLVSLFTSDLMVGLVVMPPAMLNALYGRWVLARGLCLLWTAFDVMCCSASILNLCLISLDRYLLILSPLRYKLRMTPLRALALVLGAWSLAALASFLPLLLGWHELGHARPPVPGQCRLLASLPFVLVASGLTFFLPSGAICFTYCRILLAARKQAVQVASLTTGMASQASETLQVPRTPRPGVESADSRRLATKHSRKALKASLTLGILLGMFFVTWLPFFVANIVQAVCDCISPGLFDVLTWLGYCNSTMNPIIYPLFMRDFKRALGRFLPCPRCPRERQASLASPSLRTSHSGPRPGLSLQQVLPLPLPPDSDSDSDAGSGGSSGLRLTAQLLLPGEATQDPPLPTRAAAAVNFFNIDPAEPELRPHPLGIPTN

O=S(=O)(c1ccccc1)N1CCOc2c(N3CCNCC3)cccc21
Ki [1]: 12.6 nM

O=S(=O)(c1ccccc1F)N1CCOc2c(N3CCNCC3)cccc21
inhibition at 1 µM (hERG (KCNH2) [2]): 9.9%
Kp at 1 h [3]: 1.8
IC20 (hERG (KCNH2) [4]): 2200 nM

O=S(=O)(c1cccc(Cl)c1)N1CCOc2c(N3CCNCC3)cccc21
Ki [1]: 2 nM
Kp at 1 h [3]: 1.4

O=S(=O)(c1cccc(F)c1)N1CCOc2c(N3CCNCC3)cccc21
Ki [1]: 10 nM

CS(=O)(=O)Nc1cccc(S(=O)(=O)N2CCOc3c(N4CCNCC4)cccc32)c1
Ki [1]: 200 nM

CS(=O)(=O)c1ccccc1S(=O)(=O)N1CCOc2c(N3CCNCC3)cccc21
Ki [1]: 316 nM

O=S(=O)(c1cccc2cccnc12)N1CCOc2c(N3CCNCC3)cc(Cl)cc21
Ki [1]: 0.631 nM

Cc1cc(N2CCNCC2)c2c(c1)N(S(=O)(=O)c1ccccc1F)CCO2
Ki [1]: 0.398 nM
inhibition at 1 µM (hERG (KCNH2) [2]): 26.5%

Cc1cc(N2CCNCC2)c2c(c1)N(S(=O)(=O)c1ccccc1C#N)CCO2
Ki [1]: 2 nM
inhibition at 1 µM (hERG (KCNH2) [2]): 14.2%

O=S(=O)(c1ccccc1F)N1CCOc2c(N3CCNCC3)cc(F)cc21
Ki [1]: 0.631 nM
inhibition at 1 µM (hERG (KCNH2) [2]): 26%

O=S(=O)(c1ccccc1F)N1CCOc2c(N3CCNCC3)cc(Cl)cc21
Ki [1]: 0.398 nM
inhibition at 1 µM (hERG (KCNH2) [2]): 45.2%
Kp at 1 h [3]: 2.7

COc1cc(N2CCNCC2)c2c(c1)N(S(=O)(=O)c1ccccc1)CCO2
Ki [1]: 0.398 nM
inhibition at 1 µM (hERG (KCNH2) [2]): 34%
Kp at 1 h [3]: 0.8

CC(C)(C)c1cc(N2CCNCC2)c2c(c1)N(S(=O)(=O)c1ccccc1F)CCO2
Ki [1]: 7.94 nM

Nc1ccc(S(=O)(=O)N2CCOc3c(N4CCNCC4)cc(F)cc32)cc1
Ki [1]: 1.26 nM

CC1(C)CN(S(=O)(=O)c2ccccc2F)c2cccc(N3CCNCC3)c2O1
Ki [1]: 0.316 nM

Nc1cccc2c1OCCN2S(=O)(=O)c1ccccc1F
Ki [1]: 631 nM

Cc1cc(N2CC(C)NC(C)C2)c2c(c1)N(S(=O)(=O)c1ccc(Cl)cc1)CCO2 (stereo not given)
Ki [1]: 39.8 nM

CC1(C)CN(S(=O)(=O)c2ccccc2)c2cc(F)cc(C3CCNCC3)c2O1
Ki [1]: 3.98 nM

CN(C)CCNc1cccc2c1OC(C)(C)CN2S(=O)(=O)c1cccc(F)c1
Ki [1]: 126 nM

Cc1cc(N2CCNCC2)c2c(c1)N(S(=O)(=O)c1ccccc1)CCO2
Ki [1]: 2.51 nM
inhibition at 1 µM (hERG (KCNH2) [2]): 23.2%
Kp at 1 h [3]: 1

COc1cc(N2CCNCC2)c2c(c1)N(S(=O)(=O)c1ccccc1F)CCO2
Ki [1]: 0.158 nM

O=S(=O)(c1ccccc1F)N1CC2(CCC2)Oc2c(N3CCNCC3)cccc21
Ki [1]: 0.631 nM

O=S(=O)(c1ccccc1)N1CCOc2c(N3CCCNCC3)cc(Cl)cc21
Ki [1]: 3.98 nM

O=S(=O)(c1ccccc1Cl)N1CCOc2c(N3CCNCC3)cccc21
Ki [1]: 3.16 nM
inhibition at 1 µM (hERG (KCNH2) [2]): 28.2%
Kp at 1 h [3]: 1.6

O=S(=O)(c1cccc2ccccc12)N1CCOc2c(N3CCNCC3)cc(Cl)cc21
Ki [1]: 0.794 nM

CC1(C)CN(S(=O)(=O)c2cccc(F)c2)c2cc(F)cc(C3CCNCC3)c2O1
Ki [1]: 5.01 nM
